Assay results as given in ChEMBL document CHEMBL4020827, “Targeting Multiple Effector Pathways in Pancreatic Ductal Adenocarcinoma with a G-Quadruplex-Binding Small Molecule” (J Med Chem, 2018).
The source made the active and inactive calls. The calls are words filed in the database; no cut-off is given here.

Experiments:
[1] = Binding affinity to 5'-FAM/3'-TAMRA labeled HSP90A promoter G-quadruplex DNA (unknown origin) assessed as change in melting temperature at 1 uM by FRET assay
In short: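 FRET melting of FAM/TAMRA dual-labelled promoter G4 oligonucleotides, 400 nM, annealed at 95 °C for 10 min in 60 mM potassium cacodylate (pH 7.4) then cooled to RT. Ligand at 1 μM in solution with 50 mM K+. Fluorescence (ex 450–495, em 515–545 nm) read every 0.5 °C over 30–100 °C with a 30 sec hold per step. ΔTm from curve fitting; triplicate measurements.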

A549 = assay: Growth inhibition of human A549 cells after 96 hrs by SRB assay; type: functional, cell-based; conditions: A549, 96 h
In short: (§1)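 Cell lines kept at 37 °C, 5% CO2 in medium with 10% FBS and 2 mM L-glutamine. Compound dissolved in water, filter-sterilised, 10 mM stock diluted into media. Growth read by 96 h sulforhodamine B assay, absorbance at 540 nm. IC50 taken from mean absorbance per concentration as % of untreated wells, >3 individual determinations with standard deviations.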

[2] = Selectivity index, ratio of IC50 for human WI38 cells to IC50 for human MIAPaCa2 cells; type: functional
In short: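 SRB growth-inhibition assay over 96 h with compounds dissolved in water; cells grown in 10 % FBS at 37 °C, 5% CO2. Absorbance at 540 nm as a percentage of untreated wells gives the IC50. Values are averages of >3 determinations, with the ratio taken as WI-38 IC50 over MIA PaCa-2 IC50.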

CAPAN-1 = assay: Growth inhibition of human Capan1 cells after 96 hrs by SRB assay; type: functional, cell-based; conditions: CAPAN-1, 96 h; in short: as §1
BXPC-3 = assay: Growth inhibition of human BxPC3 cells after 96 hrs by SRB assay; type: functional, cell-based; conditions: BXPC-3, 96 h; in short: as §1
[3] = Toxicity in iv dosed CD-1 nude mouse assessed as death measured up to 72 hrs; type: organism-based; conditions: in vivo
In short: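 CD1 nude mice, two per group, given single IV doses in saline (10, 20, 30, 35, 40, 45, 50 and 60 mg/kg), with repeat dosing weekly. Watched for adverse effects for up to 72 h. Tolerated dose taken as highest cohort in which all mice survived without observed ill-effects.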

PANC-1 [4] = assay: Effect on ARF6 gene expression in human PANC1 cells at 400 nM after 6 hrs by RNA sequence analysis relative to control; type: functional
In short: (§2)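 PANC-1 (0.35 x 10^6) or MIA PaCa-2 (1.5 x 10^6) cells seeded overnight in 60 mm plates, then exposed to 400 nM compound for 6 or 24 h; untreated cells as controls. Cells were mycoplasma-free and STR-certified. Differential expression by RNA-seq, called at FDR < 0.1.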

PANC-1 [5] = assay: Effect on CBFA2T3 gene expression in human PANC1 cells at 400 nM after 6 hrs by RNA sequence analysis relative to control; type: functional; in short: as §2
PANC-1 [6] = assay: Effect on IQSEC1 gene expression in human PANC1 cells at 400 nM after 6 hrs by RNA sequence analysis relative to control; type: functional
PANC-1 [7] = assay: Effect on MAPK9 gene expression in human PANC1 cells at 400 nM after 6 hrs by RNA sequence analysis relative to control; type: functional
PANC-1 [8] = assay: Effect on PAK1 gene expression in human PANC1 cells at 400 nM after 6 hrs by RNA sequence analysis relative to control; type: functional
PANC-1 [9] = assay: Effect on PCK2 gene expression in human PANC1 cells at 400 nM after 6 hrs by RNA sequence analysis relative to control; type: functional
PANC-1 [10] = assay: Effect on SHANK2 gene expression in human PANC1 cells at 400 nM after 6 hrs by RNA sequence analysis relative to control; type: functional
In short: (§3)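 RNA-seq: cells seeded overnight in 60 mm plates (PANC-1 0.35 x 10^6, MIA PaCa-2 1.5 x 10^6 cells/well), then exposed to 400 nM compound for 6 or 24 h against untreated controls. Cell lines mycoplasma-free by RNA-capture ELISA and STR-profiled. Differentially expressed genes called at FDR < 0.1.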

PANC-1 [11] = assay: Effect on SMO gene expression in human PANC1 cells at 400 nM after 6 hrs by RNA sequence analysis relative to control; type: functional; in short: as §3
PANC-1 [12] = assay: Effect on TEAD4 gene expression in human PANC1 cells at 400 nM after 6 hrs by RNA sequence analysis relative to control; type: functional; in short: as §3
MIA PaCa-2 [13] = assay: Effect on AKT1 gene expression in human MIAPaCa2 cells at 400 nM after 6 hrs by RNA sequence analysis relative to control; type: functional; in short: as §2
MIA PaCa-2 [14] = assay: Effect on CTBP1 gene expression in human MIAPaCa2 cells at 400 nM after 6 hrs by RNA sequence analysis relative to control; type: functional; in short: as §2
MIA PaCa-2 [15] = assay: Effect on MAPK11 gene expression in human MIAPaCa2 cells at 400 nM after 6 hrs by RNA sequence analysis relative to control; type: functional
MIA PaCa-2 [16] = assay: Effect on MAPK12 gene expression in human MIAPaCa2 cells at 400 nM after 6 hrs by RNA sequence analysis relative to control; type: functional
MIA PaCa-2 [17] = assay: Effect on RPTOR gene expression in human MIAPaCa2 cells at 400 nM after 6 hrs by RNA sequence analysis relative to control; type: functional; in short: as §3
MIA PaCa-2 [18] = assay: Effect on ULK1 gene expression in human MIAPaCa2 cells at 400 nM after 6 hrs by RNA sequence analysis relative to control; type: functional; in short: as §3
PANC-1 [19] = assay: Effect on IQSEC1 gene expression in human PANC1 cells at 400 nM after 24 hrs by RNA sequence analysis relative to control; type: functional; in short: as §2
PANC-1 [20] = assay: Effect on mLST8 gene expression in human PANC1 cells at 400 nM after 24 hrs by RNA sequence analysis relative to control; type: functional; in short: as §3
PANC-1 [21] = assay: Effect on PARD6A gene expression in human PANC1 cells at 400 nM after 24 hrs by RNA sequence analysis relative to control; type: functional
PANC-1 [22] = assay: Effect on PFKFB4 gene expression in human PANC1 cells at 400 nM after 24 hrs by RNA sequence analysis relative to control; type: functional
PANC-1 [23] = assay: Effect on ROBO3 gene expression in human PANC1 cells at 400 nM after 24 hrs by RNA sequence analysis relative to control; type: functional; in short: as §3
PANC-1 [24] = assay: Effect on SMO gene expression in human PANC1 cells at 400 nM after 24 hrs by RNA sequence analysis relative to control; type: functional; in short: as §3
PANC-1 [25] = assay: Effect on ULK1 gene expression in human PANC1 cells at 400 nM after 24 hrs by RNA sequence analysis relative to control; type: functional; in short: as §3
MIA PaCa-2 [26] = assay: Effect on AKT1 gene expression in human MIAPaCa2 cells at 400 nM after 24 hrs by RNA sequence analysis relative to control; type: functional; in short: as §2
MIA PaCa-2 [27] = assay: Effect on FASN gene expression in human MIAPaCa2 cells at 400 nM after 24 hrs by RNA sequence analysis relative to control; type: functional; in short: as §2
Homo sapiens = species on record: Homo sapiens; assay: Stabilization of G-quadruplex DNA in human PANC1 cells assessed as increase in BG4 foci at 400 nM after 6 to 24 hrs by FITC/Cy5/DAPI staining based immunofluorescence assay; type: cell-based

In the case of `O=C1c2ccc3c4c(c(NCCN5CCCC5)cc(c24)C(=O)N1CCCN1CCOCC1)C(=O)N(CCCN1CCOCC1)C3=O`, the ΔTm [1] is reported as 15.7 °C, the IC50 (A549) is reported as 24 nM and the “Ratio IC50” value [2] is reported as 170. The IC50 (CAPAN-1) was 16 nM, the IC50 (BXPC-3) was 19 nM and the MTD at 72 h [3] was 45 to 50 mg/kg. For the same compound, the log2FC (PANC-1 [4]) was -0.74, the log2FC (PANC-1 [5]) was -2.18 and the log2FC (PANC-1 [6]) was -0.86. It also gave a log2FC (PANC-1 [7]) of -0.28, a log2FC (PANC-1 [8]) of -0.54 and a log2FC (PANC-1 [9]) of -0.01. It also gave a log2FC (PANC-1 [10]) of -1.65, a log2FC (PANC-1 [11]) of -0.92 and a log2FC (PANC-1 [12]) of -0.23. It also gave a log2FC (MIA PaCa-2 [13]) of -0.2, a log2FC (MIA PaCa-2 [14]) of -0.52 and a log2FC (MIA PaCa-2 [15]) of -0.53. For the same compound, the log2FC (MIA PaCa-2 [16]) was -0.47, the log2FC (MIA PaCa-2 [17]) was -1.41 and the log2FC (MIA PaCa-2 [18]) was 0.03. It also gave a log2FC (PANC-1 [19]) of -0.5, a log2FC (PANC-1 [20]) of -1.72 and a log2FC (PANC-1 [21]) of -1.41. The log2FC (PANC-1 [22]) was -0.74, the log2FC (PANC-1 [23]) was -0.85 and the log2FC (PANC-1 [24]) was -0.82. For the same compound, the log2FC (PANC-1 [25]) was -0.81, the log2FC (MIA PaCa-2 [26]) was -0.98 and the log2FC (MIA PaCa-2 [27]) was -0.54. For the same compound, the Activity (Homo sapiens) was “Active”.
